Calls of active or inactive are those of the source. The calls are words filed in the database; no cut-off is given here.
Legend:
Mus musculus [1] = assay: Anxiolytic activity in Harlan CD-1 mouse assessed as inhibition of marble burying behavior at >= 3 mg/kg, ip; type: functional, organism-based; set-up: dose 3 mg/kg
How it was run: (§1)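 Marble burying in mice with deep bedding; compound given IP at a range of doses with 15 min pretreatment, n = 8 per dose; marbles buried counted, brain samples collected right after testing for exposure; comparison to vehicle by Dunnett's test.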

Mus musculus [2] = assay: Anxiolytic activity in ip dosed Harlan CD-1 mouse assessed as inhibition of marble burying behavior; type: functional, organism-based; how it was run: as §1
[3] = target: Sodium-dependent serotonin transporter (Homo sapiens) (UniProt P31645); assay: Displacement of [3H]-Paroxetine from human recombinant SERT expressed in HEK293 cells at 10 uM relative to control; type: cell-based
[4] = target: Sodium-dependent noradrenaline transporter (Homo sapiens) (UniProt P23975); assay: Displacement of [125I]-RTI-55 from human recombinant NET expressed in MDCK cells at 10 uM relative to control; type: cell-based
How it was run: (§2)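 Tested once at 10 μM in a commercial radioligand binding panel of 68 GPCRs, ion channels, kinases and transporters. Activity is given as displacement of each radioligand relative to control.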

Rattus norvegicus [5] = species on record: Rattus norvegicus; assay: Displacement of [125I]-Triiodothyronine from thyroid hormone receptor in rat liver at 10 uM relative to control; how it was run: as §2
[6] = target: Substance-P receptor (Homo sapiens) (UniProt P25103); assay: Displacement of [3H]-Substance P from human recombinant tachykinin NK1 receptor expressed in CHO cells at 10 uM relative to control; type: cell-based
Rattus norvegicus [7] = species on record: Rattus norvegicus; assay: Displacement of [3H]-Batrachotoxin from sodium channel site 2 in rat brain at 10 uM relative to control; type: tissue-based; how it was run: as §2
[8] = target: 5-hydroxytryptamine receptor 1A (Homo sapiens) (UniProt P08908); assay: Displacement of [3H]-8-OH-DPAT from human recombinant 5-HT1A receptor expressed in CHO-K1 cells at 10 uM relative to control; type: cell-based; how it was run: as §2
[9] = target: 5-hydroxytryptamine receptor 3A (Homo sapiens) (UniProt P46098); assay: Displacement of [3H]-GR-65630 from human recombinant 5-HT3 receptor expressed in HEK293 cells at 10 uM relative to control; type: cell-based; how it was run: as §2
Rattus norvegicus [10] = species on record: Rattus norvegicus; assay: Displacement of [3H]-Rolipram from rolipram binding site in rat brain at 10 uM relative to control; type: tissue-based
[11] = target: Platelet-activating factor receptor (Homo sapiens) (UniProt P25105); assay: Displacement of [3H]-PAF from platelet activating factor receptor in human platelets at 10 uM relative to control; how it was run: as §2
Mus musculus [12] = species on record: Mus musculus; assay: Displacement of [3H]-PDBu from phorbol ester receptor in mouse brain at 10 uM relative to control; type: tissue-based; how it was run: as §2
[13] = target: Kappa-type opioid receptor (Homo sapiens) (UniProt P41145); assay: Displacement of [3H]-Diprenorphine from human recombinant kappa receptor expressed in HEK293 cells at 10 uM relative to control; type: cell-based; how it was run: as §2
[14] = target: Muscarinic acetylcholine receptor M1 (Homo sapiens) (UniProt P11229); assay: Displacement of [3H]-N-Methylscopolamine from human recombinant muscarinic M1 receptor expressed in CHO-K1 cells at 10 uM relative to control; type: cell-based; how it was run: as §2
[15] = target: Muscarinic acetylcholine receptor M2 (Homo sapiens) (UniProt P08172); assay: Displacement of [3H]-N-Methylscopolamine from human recombinant muscarinic M2 receptor expressed in CHO-K1 cells at 10 uM relative to control; type: cell-based; how it was run: as §2
CHO-K1 [16] = assay: Displacement of [125I]-2-Iodomelatonin from human recombinant MT1 receptor expressed in CHO-K1 cells at 10 uM relative to control; type: cell-based; how it was run: as §2
Rattus norvegicus [17] = species on record: Rattus norvegicus; assay: Displacement of [3H]-Idazoxan from central-type imidazoline I2 receptor in rat cerebral cortex at 10 uM relative to control; type: tissue-based; how it was run: as §2
[18] = target: Histamine H1 receptor (Homo sapiens) (UniProt P35367); assay: Displacement of [3H]-Pyrilamine from human recombinant histamine H1 receptor expressed in CHO-K1 cells at 10 uM relative to control; type: cell-based
[19] = target: Histamine H3 receptor (Homo sapiens) (UniProt Q9Y5N1); assay: Displacement of [3H]-N(-)-alpha-Methylhistamine from human recombinant histamine H3 receptor expressed in CHO-K1 cells at 10 uM relative to control; type: cell-based; how it was run: as §2
Rattus norvegicus [20] = species on record: Rattus norvegicus; assay: Displacement of [3H]-Kainic acid from kainate receptor in cerebellum-less rat brain homogenate at 10 uM relative to control; type: tissue-based; how it was run: as §2
[21] = target: Gamma-aminobutyric acid type B receptor subunit 1 (Homo sapiens) (UniProt Q9UBS5); assay: Displacement of [3H]-CGP-54626 from human recombinant GABAB1A receptor expressed in CHO cells at 10 uM relative to control; type: cell-based; how it was run: as §2
[22] = target: Glucocorticoid receptor (Homo sapiens) (UniProt P04150); assay: Displacement of [3H]-Dexamethasone from human recombinant glucocorticoid receptor at 10 uM relative to control; how it was run: as §2
Rattus norvegicus [23] = species on record: Rattus norvegicus; assay: Displacement of [3H]-Flunitrazepam from central-type GABAA receptor flunitrazepam binding site in cerebellum-less rat brain homogenate at 10 uM relative to control; type: tissue-based; how it was run: as §2
[24] = target: Epidermal growth factor receptor (Homo sapiens) (UniProt P00533); assay: Displacement of [125I]-EGF from epidermal growth factor receptor in human A431 cells at 10 uM relative to control; type: cell-based; conditions: A-431; how it was run: as §2
CHO-K1 [25] = assay: Displacement of [3H]-Spiperone from human recombinant dopamine D4.2 receptor expressed in CHO-K1 cells at 10 uM relative to control; type: cell-based
[26] = target: L-type calcium channel, benzothiazepine binding site (Rattus norvegicus, UniProt P22002+P27732+Q02485); assay: Displacement of [3H]-Diltiazem from L-Type calcium channel benzothiazepine binding site in rat brain at 10 uM relative to control; type: tissue-based; conditions: probe [3H]-Diltiazem
[27] = target: Androgen receptor (Homo sapiens) (UniProt P10275); assay: Displacement of [3H]-Methyltrienolone from androgen receptor in human LNCAP cells at 10 uM relative to control; type: cell-based; how it was run: as §2
[28] = target: Beta-2 adrenergic receptor (Homo sapiens) (UniProt P07550); assay: Displacement of [3H]-CGP-12177 from human recombinant adrenergic beta2 receptor expressed in CHO cells at 10 uM relative to control; type: cell-based; how it was run: as §2
[29] = target: Alpha-1A adrenergic receptor (Rattus norvegicus) (UniProt P43140); assay: Displacement of [3H]-Prazosin from adrenergic alpha1A receptor in rat submaxillary gland at 10 uM relative to control; type: tissue-based
[30] = target: Metabotropic glutamate receptor 4 (Rattus norvegicus) (UniProt P31423); assay: Allosteric modulation of rat mGlu4 receptor expressed in HEK293 cells coexpressing G protein-activated inward rectifier potassium channel assessed as effect on glutamate-induced thallium flux at 10 uM; type: cell-based
[31] = target: Metabotropic glutamate receptor 3 (Rattus norvegicus) (UniProt P31422); assay: Allosteric modulation of rat mGlu3 receptor expressed in HEK293 cells coexpressing G protein-activated inward rectifier potassium channel assessed as effect on glutamate-induced thallium flux at 10 uM; type: cell-based
[32] = Ratio of drug level in brain to plasma in CD-1 mouse at 10 mg/kg, ip by LC-MS/MS analysis; type: ADME, organism-based; set-up: dose 10 mg/kg, route intraperitoneal; conditions: brain and plasma, read-out: BPR
Brain [33] = assay: AUC in CD-1 mouse brain at 10 mg/kg, ip by LC-MS/MS analysis; type: ADME, organism-based; set-up: dose 10 mg/kg, route intraperitoneal; conditions: in vivo
Brain [34] = assay: Tmax in CD-1 mouse brain at 10 mg/kg, ip by LC-MS/MS analysis; type: ADME, organism-based; set-up: dose 10 mg/kg, route intraperitoneal; conditions: in vivo

Sequence of Glucocorticoid receptor (Homo sapiens) (P04150 whole entry): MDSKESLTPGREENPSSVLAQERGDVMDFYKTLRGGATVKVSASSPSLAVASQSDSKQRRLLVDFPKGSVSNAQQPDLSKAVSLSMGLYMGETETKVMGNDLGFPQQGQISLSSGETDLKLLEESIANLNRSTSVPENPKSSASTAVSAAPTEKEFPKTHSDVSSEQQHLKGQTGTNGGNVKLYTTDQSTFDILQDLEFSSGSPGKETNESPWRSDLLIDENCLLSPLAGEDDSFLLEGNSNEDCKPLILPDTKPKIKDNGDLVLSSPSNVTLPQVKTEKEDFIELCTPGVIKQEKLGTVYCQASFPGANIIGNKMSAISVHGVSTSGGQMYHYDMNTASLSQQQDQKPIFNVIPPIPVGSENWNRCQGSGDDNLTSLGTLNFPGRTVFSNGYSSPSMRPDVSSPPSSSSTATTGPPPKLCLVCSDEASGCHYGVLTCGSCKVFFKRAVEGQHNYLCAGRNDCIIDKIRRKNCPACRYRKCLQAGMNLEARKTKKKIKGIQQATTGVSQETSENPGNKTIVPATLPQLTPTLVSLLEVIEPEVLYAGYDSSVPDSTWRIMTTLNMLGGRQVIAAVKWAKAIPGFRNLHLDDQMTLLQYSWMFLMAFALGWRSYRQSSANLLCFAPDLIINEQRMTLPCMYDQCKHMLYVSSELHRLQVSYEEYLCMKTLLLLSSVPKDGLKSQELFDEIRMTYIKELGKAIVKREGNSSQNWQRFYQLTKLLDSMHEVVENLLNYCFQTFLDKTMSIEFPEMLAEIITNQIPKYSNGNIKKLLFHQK
Sequence of Substance-P receptor (Homo sapiens) (P25103 whole entry): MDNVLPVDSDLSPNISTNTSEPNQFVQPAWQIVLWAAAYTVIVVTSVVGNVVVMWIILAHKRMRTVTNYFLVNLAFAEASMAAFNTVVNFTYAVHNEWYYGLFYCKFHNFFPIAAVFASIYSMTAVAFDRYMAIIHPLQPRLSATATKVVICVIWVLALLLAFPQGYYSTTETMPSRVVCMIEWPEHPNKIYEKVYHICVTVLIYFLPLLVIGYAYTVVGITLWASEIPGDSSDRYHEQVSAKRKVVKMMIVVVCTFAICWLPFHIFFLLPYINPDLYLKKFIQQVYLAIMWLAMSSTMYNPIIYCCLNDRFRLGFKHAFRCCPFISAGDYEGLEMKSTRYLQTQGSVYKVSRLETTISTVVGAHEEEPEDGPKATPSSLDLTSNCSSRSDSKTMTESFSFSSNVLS
Sequence of Muscarinic acetylcholine receptor M2 (Homo sapiens) (P08172 whole entry): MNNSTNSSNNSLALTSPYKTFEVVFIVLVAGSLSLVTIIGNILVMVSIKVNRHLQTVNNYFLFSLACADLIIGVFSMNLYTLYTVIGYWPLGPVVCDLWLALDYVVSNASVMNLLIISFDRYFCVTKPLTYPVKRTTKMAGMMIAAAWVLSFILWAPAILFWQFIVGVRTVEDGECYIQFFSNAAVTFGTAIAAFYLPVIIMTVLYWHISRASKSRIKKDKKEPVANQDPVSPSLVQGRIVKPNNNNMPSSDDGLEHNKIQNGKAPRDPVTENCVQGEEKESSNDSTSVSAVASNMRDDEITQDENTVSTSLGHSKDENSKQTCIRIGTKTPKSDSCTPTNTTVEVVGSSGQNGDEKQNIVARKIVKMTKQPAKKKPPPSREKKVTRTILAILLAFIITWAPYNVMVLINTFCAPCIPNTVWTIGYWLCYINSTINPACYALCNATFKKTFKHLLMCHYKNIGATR
Sequence of Metabotropic glutamate receptor 4 (Rattus norvegicus) (P31423 whole entry): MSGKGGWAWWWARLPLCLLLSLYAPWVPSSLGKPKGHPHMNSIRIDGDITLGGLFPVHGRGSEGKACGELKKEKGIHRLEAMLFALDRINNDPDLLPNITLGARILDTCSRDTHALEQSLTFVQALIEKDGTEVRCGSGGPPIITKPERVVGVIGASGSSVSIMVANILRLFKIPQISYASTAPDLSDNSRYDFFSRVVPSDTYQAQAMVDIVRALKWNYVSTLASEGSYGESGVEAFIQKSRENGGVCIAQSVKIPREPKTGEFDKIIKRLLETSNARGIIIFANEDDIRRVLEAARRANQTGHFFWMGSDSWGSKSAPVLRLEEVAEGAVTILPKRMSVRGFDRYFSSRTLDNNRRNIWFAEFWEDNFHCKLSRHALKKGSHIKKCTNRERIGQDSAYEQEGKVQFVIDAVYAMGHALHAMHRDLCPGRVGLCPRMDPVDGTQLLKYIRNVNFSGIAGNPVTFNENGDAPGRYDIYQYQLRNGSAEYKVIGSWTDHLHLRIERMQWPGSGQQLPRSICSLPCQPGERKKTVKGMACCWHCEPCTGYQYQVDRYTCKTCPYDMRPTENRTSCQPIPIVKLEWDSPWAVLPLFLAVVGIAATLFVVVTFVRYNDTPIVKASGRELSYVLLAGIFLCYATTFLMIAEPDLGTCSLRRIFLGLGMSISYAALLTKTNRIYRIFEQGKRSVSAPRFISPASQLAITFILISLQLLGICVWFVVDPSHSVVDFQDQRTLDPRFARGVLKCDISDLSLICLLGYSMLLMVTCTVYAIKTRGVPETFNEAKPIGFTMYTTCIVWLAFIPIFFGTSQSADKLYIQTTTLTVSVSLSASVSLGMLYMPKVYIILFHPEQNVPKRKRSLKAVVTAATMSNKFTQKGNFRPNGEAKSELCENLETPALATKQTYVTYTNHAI
Sequence of Metabotropic glutamate receptor 3 (Rattus norvegicus) (P31422 23-879 limits assumed): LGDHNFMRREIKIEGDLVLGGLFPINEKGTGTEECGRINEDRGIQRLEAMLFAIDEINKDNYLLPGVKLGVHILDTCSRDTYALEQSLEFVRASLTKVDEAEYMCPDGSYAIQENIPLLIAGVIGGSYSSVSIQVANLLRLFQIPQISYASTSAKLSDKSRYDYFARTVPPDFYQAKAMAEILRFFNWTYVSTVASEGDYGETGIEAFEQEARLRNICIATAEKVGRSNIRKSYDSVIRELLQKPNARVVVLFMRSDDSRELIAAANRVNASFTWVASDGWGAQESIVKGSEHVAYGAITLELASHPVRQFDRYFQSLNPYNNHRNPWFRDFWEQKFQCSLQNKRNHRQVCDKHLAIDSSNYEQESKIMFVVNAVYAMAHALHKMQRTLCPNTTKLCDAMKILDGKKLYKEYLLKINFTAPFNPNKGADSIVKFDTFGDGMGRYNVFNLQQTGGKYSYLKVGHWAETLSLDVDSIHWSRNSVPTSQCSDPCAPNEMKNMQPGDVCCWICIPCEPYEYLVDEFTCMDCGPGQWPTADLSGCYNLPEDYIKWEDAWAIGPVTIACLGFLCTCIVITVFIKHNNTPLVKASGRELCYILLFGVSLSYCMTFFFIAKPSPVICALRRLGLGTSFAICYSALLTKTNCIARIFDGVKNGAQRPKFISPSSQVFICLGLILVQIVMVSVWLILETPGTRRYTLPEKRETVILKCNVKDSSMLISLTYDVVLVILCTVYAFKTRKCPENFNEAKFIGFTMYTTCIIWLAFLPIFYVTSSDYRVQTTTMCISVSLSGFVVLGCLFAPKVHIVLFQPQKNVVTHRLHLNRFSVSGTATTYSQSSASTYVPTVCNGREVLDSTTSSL
Sequence of Androgen receptor (Homo sapiens) (P10275 whole entry): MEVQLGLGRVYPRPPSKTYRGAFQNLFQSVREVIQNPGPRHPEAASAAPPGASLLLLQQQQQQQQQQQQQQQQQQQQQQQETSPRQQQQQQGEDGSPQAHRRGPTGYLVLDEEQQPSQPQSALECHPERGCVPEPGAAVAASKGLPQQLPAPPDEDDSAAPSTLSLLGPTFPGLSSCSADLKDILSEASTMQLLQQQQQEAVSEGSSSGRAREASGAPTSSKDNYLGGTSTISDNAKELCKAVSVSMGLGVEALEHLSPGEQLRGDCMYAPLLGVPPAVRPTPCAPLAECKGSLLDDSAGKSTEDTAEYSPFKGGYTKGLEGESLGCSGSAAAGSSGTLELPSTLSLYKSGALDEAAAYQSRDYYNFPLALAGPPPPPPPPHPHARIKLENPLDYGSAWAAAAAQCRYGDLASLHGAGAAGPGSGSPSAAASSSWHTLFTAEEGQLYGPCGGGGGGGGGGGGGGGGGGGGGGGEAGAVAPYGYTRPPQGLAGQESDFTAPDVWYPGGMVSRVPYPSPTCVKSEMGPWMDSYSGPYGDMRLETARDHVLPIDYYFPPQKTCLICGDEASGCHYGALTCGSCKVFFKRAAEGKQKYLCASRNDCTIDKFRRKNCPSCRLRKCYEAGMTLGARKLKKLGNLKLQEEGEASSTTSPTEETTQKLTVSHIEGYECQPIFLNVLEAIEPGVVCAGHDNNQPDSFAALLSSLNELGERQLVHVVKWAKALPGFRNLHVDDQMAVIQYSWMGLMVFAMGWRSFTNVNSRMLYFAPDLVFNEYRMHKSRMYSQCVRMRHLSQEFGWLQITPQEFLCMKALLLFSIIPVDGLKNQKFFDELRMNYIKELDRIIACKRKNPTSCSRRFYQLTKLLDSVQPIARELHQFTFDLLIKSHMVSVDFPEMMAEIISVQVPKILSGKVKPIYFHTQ
Sequence of Platelet-activating factor receptor (Homo sapiens) (P25105 whole entry): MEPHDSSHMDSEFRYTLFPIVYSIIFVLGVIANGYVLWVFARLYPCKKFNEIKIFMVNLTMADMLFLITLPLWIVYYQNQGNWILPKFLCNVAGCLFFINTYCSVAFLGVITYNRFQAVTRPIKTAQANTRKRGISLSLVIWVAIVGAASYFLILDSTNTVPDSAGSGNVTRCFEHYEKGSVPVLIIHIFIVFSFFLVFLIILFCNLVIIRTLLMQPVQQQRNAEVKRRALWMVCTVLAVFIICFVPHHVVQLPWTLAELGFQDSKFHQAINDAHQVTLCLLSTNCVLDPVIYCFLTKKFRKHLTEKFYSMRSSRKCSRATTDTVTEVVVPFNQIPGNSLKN

For `Cc1csc(NC(=O)c2cc(F)cc(Oc3cncnc3)c2)n1`, the inhibition (Mus musculus [1]) was “Active”, the inhibition (Mus musculus [2]) was “Dose-dependent effect” and the inhibition [3] was greater than 35%. The inhibition [4] was greater than 35%, the inhibition (Rattus norvegicus [5]) was greater than 35% and the inhibition [6] was greater than 35%. For the same compound, the inhibition (Rattus norvegicus [7]) was greater than 35%, the inhibition [8] was greater than 35% and the inhibition [9] was greater than 35%. The inhibition (Rattus norvegicus [10]) was greater than 35%, the inhibition [11] was greater than 35% and the inhibition (Mus musculus [12]) was greater than 35%. For the same compound, the inhibition [13] was greater than 35%, the inhibition [14] was greater than 35% and the inhibition [15] was greater than 35%. The inhibition (CHO-K1 [16]) was greater than 35%, the inhibition (Rattus norvegicus [17]) was greater than 35% and the inhibition [18] was greater than 35%. The inhibition [19] was greater than 35%, the inhibition (Rattus norvegicus [20]) was greater than 35% and the inhibition [21] was greater than 35%. The inhibition [22] was greater than 35%, the inhibition (Rattus norvegicus [23]) was greater than 35% and the inhibition [24] was greater than 35%. It also gave an inhibition (CHO-K1 [25]) greater than 35%, an inhibition at 10 µM [26] greater than 35% and an inhibition [27] greater than 35%. For the same compound, the inhibition [28] was greater than 35%, the inhibition [29] was greater than 35% and the Activity [30] was “inactive”. The Activity [31] was “inactive”, the Kp [32] was 0.99 and the AUC (Brain [33]) was 696 ng·h/g. For the same compound, the Tmax (Brain [34]) was 15 min.
